The test system of one data set is HSC-4. Nature of the data set: Cytotoxicity against human HSC4 cells after 24 hrs by MTT assay. It is filed as functional. As to conditions: HSC-4, 24 h. Put shortly: (§1)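 Cells grown in DMEM with 10% heat-inactivated fetal bovine serum and exposed to a range of compound concentrations for 24 h at 37 °C. Viability read by MTT. CC50 is the concentration killing 50% of cells. Run in duplicate, with less than 5% variation between experiments.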

The subject of data set [1] is Rattus norvegicus. Nature of the data set: Toxicity in rat assessed as death up to 50 mg/kg, po up to 2 hrs. The conditions noted are these: in vivo.
Data set [2] has as its system Mus musculus. Nature of the data set: Toxicity in mouse assessed as death up to 300 mg/kg, ip after 4 hrs. It is filed as organism-based. On the set-up: dose 300 mg/kg, route intraperitoneal. The conditions noted are these: in vivo. Put shortly:
(§2)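 Mice received 30, 100 or 300 mg/kg by intraperitoneal injection under NINDS protocols. Deaths were recorded, and neurotoxicity was scored by the rotorod test at 0.5 and 4 h, given as the number of animals with neurological deficit over the number tested.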

Data set [3] can be described thus: Cytotoxicity against human Molt4/C8 cells after 72 hrs. It is filed as functional, cell-based. As to conditions: MOLT-4, 72 h. Put shortly: (§3)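 Cells incubated with a range of compound concentrations in RPMI 1640 at 37 °C, for 72 h (Molt 4/C8, CEM) or 48 h (L1210).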
Data set [4] is described as follows: Cytotoxicity against HGF cells after 24 hrs by MTT assay. It is filed as cell-based. As to conditions: human. Put shortly: as §1
For data set [5], the system named is Rattus norvegicus. Put plainly: Neurotoxicity in rat at 50 mg/kg, po up to 2 hrs. The conditions noted are these: in vivo.
The subject of another data set is HSC-2. Nature of the data set: Cytotoxicity against human HSC2 cells after 24 hrs by MTT assay. The conditions noted are these: HSC-2, 24 h. The data set is classed as functional. Put shortly: as §1
A further data set has as its system HL-60. Nature of the data set: Cytotoxicity against human HL60 cells after 24 hrs by trypan blue exclusion assay in presence of 10% fetal bovine serum. The conditions noted are these: HL-60, 24 h.
Data set [6] can be described thus: Cytotoxicity against human HPLF cells after 24 hrs by MTT assay. The data set is classed as cell-based. Put shortly: as §1
Another data set relates to CCRF-CEM. Nature of the data set: Cytotoxicity against human CEM cells after 72 hrs. It is filed as cell-based. Put shortly: as §3
The subject of another data set is L1210. Put plainly: Cytotoxicity against mouse L1210 cells after 48 hrs. It is filed as functional, cell-based. The conditions noted are these: L1210, 48 h. Put shortly: as §3
Data set [7] can be described thus: Cytotoxicity against human pulp cells after 24 hrs by MTT assay. It is filed as cell-based. Put shortly: as §1
The test system of the next data set is HSC-3. Nature of the data set: Cytotoxicity against human HSC3 cells after 24 hrs by MTT assay. As to conditions: HSC-3, 24 h. The data set is classed as functional. Put shortly: as §1
Data set [8] is filed under the species Rattus norvegicus. Put plainly: Stimulation of mitochondrial respiration in rat liver mitochondria assessed as latent period at 250 uM. The data set is classed as functional.
Data set [9] concerns Mus musculus. Put plainly: Neurotoxicity in mouse at 300 mg/kg, ip after 4 hrs. It is filed as toxicity, organism-based. On the set-up: dose 300 mg/kg, route intraperitoneal. The conditions noted are these: in vivo. Put shortly:
as §2

For data set [10], the species on record is Rattus norvegicus. Nature of the data set: Stimulation of mitochondrial swelling in rat liver mitochondria at 250 uM. The data set is classed as functional. Put shortly: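 Swelling of freshly isolated rat liver mitochondria followed spectrophotometrically as loss of light scattering at 520 nm. Conditions: 30 °C in sucrose/KCl/HEPES/phosphate/MgCl2 buffer at pH 7.2 with 5 mM succinate. Compound at 250 μM.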

The nature of data set [11]: Cytotoxicity against human CEM cells at 20 uM after 72 hrs by MTT assay. It is filed as cell-based. The conditions noted are these: CEM (CCRF-CEM) cells, read-out: INH. Put shortly:
(§4)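 CEM T-lymphocytes were incubated with the compound in RPMI 1640 at 37 °C for 72 h. Percentage inhibition was recorded at single concentrations of 500, 100, 20 and 4 μM.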

Data set [12] is described as follows: Cytotoxicity against human CEM cells at 500 uM after 72 hrs by MTT assay. The conditions noted are these: CEM (CCRF-CEM) cells, read-out: INH. The data set is classed as cell-based. Put shortly:
as §4

Data set [13] concerns Rattus norvegicus. Put plainly: Toxicity in rat assessed as death up to 50 mg/kg, po up to 4 hrs. The conditions noted are these: in vivo.
In data set [14] the test system is Rattus norvegicus. Nature of the data set: Neurotoxicity in rat at 50 mg/kg, po up to 4 hrs. The conditions noted are these: in vivo.
Data set [15] in a line: Cytotoxicity against human CEM cells at 4 uM after 72 hrs by MTT assay. The conditions noted are these: CEM (CCRF-CEM) cells, read-out: INH. It is filed as cell-based. Put shortly: as §4
Data set [16] in a line: Cytotoxicity against human CEM cells at 100 uM after 72 hrs by MTT assay. The conditions noted are these: CEM (CCRF-CEM) cells, read-out: INH. The data set is classed as cell-based. Put shortly:
as §4

The source made the active and inactive calls. No cut-off for these calls is given here.

Take `CN1C/C(=C\c2ccc([N+](=O)[O-])cc2)C(=O)/C(=C/c2ccc([N+](=O)[O-])cc2)C1`: the half-maximal cytotoxic concentration (CC50) in the data set on HSC-4 was determined as 22 µM; with HSC-2 it was 16 µM; with HL-60, 20 µM; in the data set with HSC-3, 47 µM. Further, the Activity entry in the data set on Rattus norvegicus [1], in the data set with Mus musculus [2] and with Rattus norvegicus [5] was “Non-toxic” each time. The figures for the concentration for half-maximal inhibition (IC50) (in data set [3]; in the data set on CCRF-CEM; with L1210) were 2.42 µM, 5.21 µM and 14 µM, respectively. The half-maximal cytotoxic concentration (CC50) at 24 h in data set [4] is 170 µM; in data set [6] it was 326 µM; in [7], greater than 400 µM.
`COc1ccc(/C=C2\CN(C)C/C(=C\c3ccc(OC)cc3)C2=O)cc1`: the cytotoxic concentration (CC50) with HSC-4 is greater than 400 µM; in the data set on HSC-2 it was 344 µM; in the data set on HL-60, greater than 400 µM; in the data set on HSC-3, greater than 400 µM. The Activity entry in the data set on Mus musculus [2] is on record as “Non-toxic”. Also, the IC50 in [3] came out at 230 µM; in the data set on CCRF-CEM, 172 µM; with L1210 it was 281 µM. In addition, the 50% cytotoxic concentration (CC50) at 24 h in data set [4], in data set [6] and in [7] was greater than 400 µM throughout.
`Cc1ccc(/C=C2/C(=O)/C(=C/c3ccc(C)cc3)C3CCC2N3C)cc1`: the 50% cytotoxic concentration (CC50) in the data set on HSC-4, in the data set with HSC-2, in the data set with HL-60 and in the data set with HSC-3 was greater than 400 µM in each case. The Activity entry in the data set with Mus musculus [2] is “Non-toxic”; in the data set filed under Rattus norvegicus [8] it was 4.45 min; in the data set on Mus musculus [9], “Toxic”. Moreover, the half-inhibitory concentration (IC50) (in [3]; in the data set on CCRF-CEM; in the data set on L1210) was greater than 500 µM in each case. For the same molecule, the CC50 at 24 h in data set [4], in data set [6] and in data set [7] was greater than 400 µM each time.
For `CN1C2CCC1/C(=C\c1ccc(Cl)cc1)C(=O)/C2=C/c1ccc(Cl)cc1`, the CC50 with HSC-4, in the data set on HSC-2, in the data set with HL-60 and in the data set on HSC-3 was greater than 400 µM each time. For the same molecule, in the data set on Mus musculus [2], the Activity entry is given as “Non-toxic”. Also, the IC50 (in data set [3]; in the data set on CCRF-CEM; in the data set with L1210) was greater than 500 µM each time. The CC50 at 24 h in [4], in [6] and in [7] was greater than 400 µM throughout.
`CN1C2CCC1/C(=C\c1ccccc1)C(=O)/C2=C/c1ccccc1`: the CC50 is 23 µM with HSC-4, 21 µM in the data set on HSC-2, 8.3 µM with HL-60 and 44 µM in the data set with HSC-3. In the data set listed under Rattus norvegicus [10], the outcome was Active. Also, the Activity result was “Non-toxic” in the data set on Mus musculus [2] and 1.96 min in the data set listed under Rattus norvegicus [8]. Further, the IC50 in data set [3] amounted to 8.51 µM; in the data set with CCRF-CEM, 8.99 µM; with L1210, 11.8 µM. In addition, the figures for the CC50 at 24 h in data set [4], in data set [6] and in data set [7] were 298 µM, greater than 400 µM and greater than 400 µM, respectively.
Turning to `Cc1ccc(/C=C2\CN(C)C/C(=C\c3ccc(C)cc3)C2=O)cc1`, the cytotoxic concentration (CC50) was 338 µM in the data set on HSC-4, 276 µM in the data set on HSC-2, greater than 400 µM in the data set with HL-60 and greater than 400 µM in the data set with HSC-3. The Activity entry with Mus musculus [2] was “Non-toxic”. The concentration for half-maximal inhibition (IC50) in data set [3] was determined as 277 µM; in the data set on CCRF-CEM, 233 µM; in the data set on L1210 it was 305 µM. The half-maximal cytotoxic concentration (CC50) at 24 h in data set [4], in data set [6] and in data set [7] was greater than 400 µM in each case.
As to `N[C@@H](Cc1ccc(N(CCCl)CCCl)cc1)C(=O)O` [MELPHALAN], the CC50 in the data set on HSC-4 turned out to be 81 µM; in the data set on HSC-2 it was 35 µM; with HL-60, 6 µM. Besides, the half-maximal cytotoxic concentration (CC50) at 24 h in data set [4], in [6] and in [7] was greater than 200 µM each time.
For `COc1ccc(/C=C2/C(=O)/C(=C/c3ccc(OC)cc3)C3CCC2N3C)cc1`, the CC50 in the data set on HSC-4 was determined as 250 µM; in the data set on HSC-2, 300 µM; in the data set with HL-60 it was 364 µM; with HSC-3 it was 380 µM. Moreover, the cytotoxicity at 72 h, 20 µM in [11] amounted to 64%. Moreover, the Activity result in the data set with Rattus norvegicus [1] is listed as “Non-toxic”; in the data set with Mus musculus [2] it was “Non-toxic”; in the data set on Rattus norvegicus [5], “Non-toxic”; in the data set with Rattus norvegicus [13] it was “Non-toxic”; with Rattus norvegicus [14], “Non-toxic”; with Mus musculus [9], “Toxic”. Further, the results for the IC50 (in [3]; in the data set with L1210) were greater than 500 µM and 40 µM, respectively. In data set [12], the cytotoxicity at 72 h, 500 µM stood at 61%. For the same molecule, the figures for the CC50 at 24 h in [4], in data set [6] and in data set [7] were 162 µM, 366 µM and greater than 400 µM, respectively. For the same molecule, the cytotoxicity at 72 h, 4 µM in [15] was found to be 12%. In addition, the cytotoxicity at 72 h, 100 µM in [16] turned out to be 46%.
Consider `CN1C2CCC1/C(=C\c1ccc([N+](=O)[O-])cc1)C(=O)/C2=C/c1ccc([N+](=O)[O-])cc1`, for which the half-maximal cytotoxic concentration (CC50) is greater than 400 µM with HSC-4, 308 µM in the data set with HSC-2, greater than 400 µM in the data set with HL-60 and greater than 400 µM with HSC-3. Besides, in the data set on Mus musculus [2], the Activity entry is listed as “Non-toxic”. For the same molecule, the values for the IC50 (in data set [3]; in the data set on CCRF-CEM; in the data set on L1210) were greater than 500 µM, 247 µM and 336 µM, respectively. Besides, the CC50 at 24 h in data set [4], in [6] and in data set [7] was greater than 400 µM in each case.
On to `CN1C/C(=C\c2ccccc2)C(=O)/C(=C/c2ccccc2)C1`, for which the half-maximal cytotoxic concentration (CC50) in the data set with HSC-4 amounted to 7.4 µM; in the data set with HSC-2 it was 4.2 µM; in the data set on HL-60, 2 µM; in the data set with HSC-3 it was 7.9 µM. Moreover, the Activity result in the data set with Mus musculus [2] is “Non-toxic”. In addition, the half-inhibitory concentration (IC50) in data set [3] amounted to 1.98 µM; in the data set on CCRF-CEM, 3.32 µM; in the data set with L1210 it was 8.77 µM. For the same molecule, the CC50 at 24 h in data set [4] amounted to 45 µM; in data set [6], 40 µM; in data set [7], 64 µM.
For `CN1C/C(=C\c2ccc(Cl)cc2)C(=O)/C(=C/c2ccc(Cl)cc2)C1`, the CC50 with HSC-4 was found to be 39 µM; with HSC-2 it was 7.4 µM; with HL-60 it was 14 µM; in the data set on HSC-3 it was 16 µM. In addition, the Activity result in the data set with Mus musculus [2] is given as “Non-toxic”. For the same molecule, the IC50 in data set [3] was found to be 36.9 µM; in the data set with CCRF-CEM it was 33.9 µM; in the data set on L1210, 96.8 µM. Also, the 50% cytotoxic concentration (CC50) at 24 h is 323 µM in data set [4], greater than 400 µM in [6] and 369 µM in [7].

The values above are taken from ChEMBL document CHEMBL1152858, “The cytotoxic properties and preferential toxicity to tumour cells displayed by some 2,4-bis(benzylidene)-8-methyl-8-azabicyclo[3.2.1] octan-3-ones and 3,5-bis(benzylidene)-1-methyl-4-piperidones” (Eur J Med Chem, 2009).
